Measured values reported in ChEMBL document CHEMBL1121923, “N2- and C-7 substituted actinomycin D analogues: synthesis, DNA-binding affinity, and biochemical and biological properties. Structure-activity relationship” (J Med Chem, 1981).

Assays:
[1] = test system: P388; test: Concentration of compound required for 50% inhibition of synthesis of DNA in cultured P388 cells; format: functional; details: Mus musculus, read-out: ED50 (the source's name)
[2] = test system: P388; test: Concentration of compound required for 50% inhibition of synthesis of RNA in cultured P388 cells; format: functional; details: Mus musculus, read-out: ED50 (the source's name)
[3] = test system: P388; test: Concentration required for 50% inhibition of incorporation of labeled uridine by P388 cells for the synthesis of RNA (in vitro); Not determined because of lack of DNA binding; format: functional, cell-based; details: Mus musculus
[4] = test system: P388; test: Concentration required for 50% inhibition of incorporation of labeled thymidine by p388 cells for synthesis of DNA (in vitro); Not determined because of lack of DNA binding; format: functional, cell-based; details: Mus musculus
[5] = test system: P388; test: Concentration of compound required for 50% inhibition of incorporation of labeled thymidine by p388 cells for synthesis of DNA (in vitro); Solubility too low; format: functional, cell-based; details: Mus musculus
[6] = test system: Calf thymus DNA; test: Apparent binding constant against calf thymus DNA-drug complex; d indicates solubility too low for determination; format: nucleic-acid assay; details: Bos taurus
How it was run: (§1)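 Calf thymus DNA; apparent binding constant and apparent number of drug binding sites per base pair, taken from a Scatchard plot of binding isotherms obtained by spectral titration. Run in 0.01 M phosphate buffer, pH 7.0, at 20 °C.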

[7] = test system: Calf thymus DNA; test: Apparent number of binding sites per base pairs in DNA; d indicates solubility too low for determination; format: nucleic-acid assay; details: Bos taurus; how it was run: as §1
[8] = test system: P388; test: Concentration of compound required for 50% inhibition of incorporation of labeled uridine by P388 cells for the synthesis of RNA (in vitro); Solubility too low; format: functional, cell-based; details: Mus musculus

Row | SMILES | ED50 [3] | ED50 [4] | also measured
1 | Cc1c2oc3c(C)c(O)c(N)c(C(=O)N[C@@H]4C(=O)N[C@H](C(C)C)C(=O)N5CCC[C@H]5C(=O)N(C)CC(=O)N(C)[C@@H](C(C)C)C(=O)O[C@@H]4C)c3nc-2c(C(=O)N[C@@H]2C(=O)N[C@H](C(C)C)C(=O)N3CCC[C@H]3C(=O)N(C)CC(=O)N(C)[C@@H](C(C)C)C(=O)O[C@@H]2C)c/c1=N/Cc1ccc(Cl)c(Cl)c1 |  |  | EC50 [1]: 418 nM; EC50 [2]: 96 nM
2 | Cc1c2oc3c(C)ccc(C(=O)N[C@@H]4C(=O)N[C@H](C(C)C)C(=O)N5CCC[C@@H]5C(=O)N(C)CC(=O)N(C)[C@@H](C(C)C)C(=O)O[C@@H]4C)c3nc-2c(C(=O)N[C@H]2C(=O)N[C@@H](C(C)C)C(=O)N3CCC[C@H]3C(=O)N(C)CC(=O)N(C)[C@H](C(C)C)C(=O)O[C@H]2C)c(NCCCCCCCCN)c1=O | Not measurable | Not measurable | 
3 | CCCCCCCCCCCNc1c(C(=O)N[C@H]2C(=O)N[C@@H](C(C)C)C(=O)N3CCC[C@H]3C(=O)N(C)CC(=O)N(C)[C@H](C(C)C)C(=O)O[C@H]2C)c2nc3c(C(=O)N[C@@H]4C(=O)N[C@H](C(C)C)C(=O)N5CCC[C@@H]5C(=O)N(C)CC(=O)N(C)[C@@H](C(C)C)C(=O)O[C@@H]4C)ccc(C)c3oc-2c(C)c1=O | Not measurable | Not measurable | 
4 | CCCCCCNc1c(C(=O)N[C@H]2C(=O)N[C@@H](C(C)C)C(=O)N3CCC[C@H]3C(=O)N(C)CC(=O)N(C)[C@H](C(C)C)C(=O)O[C@H]2C)c2nc3c(C(=O)N[C@@H]4C(=O)N[C@H](C(C)C)C(=O)N5CCC[C@@H]5C(=O)N(C)CC(=O)N(C)[C@@H](C(C)C)C(=O)O[C@@H]4C)ccc(C)c3oc-2c(C)c1=O | Not measurable | Not measurable | 
5 | CCCCCCCCC/N=c1/cc(C(=O)N[C@@H]2C(=O)N[C@H](C(C)C)C(=O)N3CCC[C@@H]3C(=O)N(C)CC(=O)N(C)[C@@H](C(C)C)C(=O)O[C@@H]2C)c2nc3c(C(=O)N[C@H]4C(=O)N[C@@H](C(C)C)C(=O)N5CCC[C@H]5C(=O)N(C)CC(=O)N(C)[C@H](C(C)C)C(=O)O[C@H]4C)c(N)c(O)c(C)c3oc-2c1C |  |  | ED50 [5]: Solubility too low; K app [6]: Not measurable; Bapp [7]: Not measurable; ED50 [8]: Solubility too low
